Test results as given in PubChem BioAssay.
Active and inactive are the calls of the source. Unless noted, no stated cut-off is given here; in the data, active means inhibition above about 30%; inactive means the rest.

How the values were obtained:
[1] = Her2 expression decrease, cell viability multiplex – SKBR3 breast tumor cells, AlphaScreen, ATP viability, primary screen (AID 461;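 active means Her2 level under about 52% in both replicate screens, with viability over 70% of control, limit read from the data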;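 on Her2 level: lower value means less Her2 protein in the cells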;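 on viability: percent of carrier control wells set as 100% viability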); settings: SKBR3 Her2 protein level, 18-24 h, measured here: SKBR3 viability, ATP luminescence, at 10 µM
[2] = target: Receptor tyrosine-protein kinase erbB-2 (Homo sapiens) (UniProt P04626); test: as above; settings: 18-24 h, at 10 µM, stronger effect = lower value
Receptor tyrosine-protein kinase erbB-2 (Homo sapiens), sequence (P04626 whole entry, looked up): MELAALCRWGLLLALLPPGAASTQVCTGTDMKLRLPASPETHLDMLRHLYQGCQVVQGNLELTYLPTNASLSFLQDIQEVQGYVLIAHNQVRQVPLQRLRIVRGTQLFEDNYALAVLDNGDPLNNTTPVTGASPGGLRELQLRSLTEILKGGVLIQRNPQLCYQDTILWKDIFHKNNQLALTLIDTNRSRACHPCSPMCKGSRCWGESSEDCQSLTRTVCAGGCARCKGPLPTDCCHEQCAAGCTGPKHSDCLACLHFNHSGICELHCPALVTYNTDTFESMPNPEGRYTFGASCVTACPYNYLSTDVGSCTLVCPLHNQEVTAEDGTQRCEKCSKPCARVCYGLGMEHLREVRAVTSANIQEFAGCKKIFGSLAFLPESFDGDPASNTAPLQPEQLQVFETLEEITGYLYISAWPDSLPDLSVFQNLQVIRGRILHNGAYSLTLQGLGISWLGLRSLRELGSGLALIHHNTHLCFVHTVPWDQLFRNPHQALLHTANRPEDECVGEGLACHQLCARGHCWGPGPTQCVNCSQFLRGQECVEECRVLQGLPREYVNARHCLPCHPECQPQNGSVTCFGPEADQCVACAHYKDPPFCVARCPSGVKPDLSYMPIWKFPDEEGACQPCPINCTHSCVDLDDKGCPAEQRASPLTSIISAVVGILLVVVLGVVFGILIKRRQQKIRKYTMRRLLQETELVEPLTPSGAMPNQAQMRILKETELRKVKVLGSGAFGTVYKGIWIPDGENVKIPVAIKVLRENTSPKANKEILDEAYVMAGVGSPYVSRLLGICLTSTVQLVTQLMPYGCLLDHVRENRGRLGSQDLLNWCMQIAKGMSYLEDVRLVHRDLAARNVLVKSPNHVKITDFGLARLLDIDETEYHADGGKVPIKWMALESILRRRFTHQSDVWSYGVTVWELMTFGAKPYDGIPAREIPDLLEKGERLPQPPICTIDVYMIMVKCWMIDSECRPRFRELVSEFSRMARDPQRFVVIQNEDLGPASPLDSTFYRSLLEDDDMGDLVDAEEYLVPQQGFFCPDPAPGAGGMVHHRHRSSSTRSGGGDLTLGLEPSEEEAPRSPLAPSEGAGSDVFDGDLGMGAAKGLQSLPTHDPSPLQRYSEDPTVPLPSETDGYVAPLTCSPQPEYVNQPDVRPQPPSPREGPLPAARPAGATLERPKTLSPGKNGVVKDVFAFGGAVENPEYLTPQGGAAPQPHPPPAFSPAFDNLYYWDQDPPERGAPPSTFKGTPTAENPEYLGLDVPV

[3] = reduced viability of SK-BR-3 breast cancer cells – cell-based, 24 h, human, pilot screen (AID 572;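 active means viability at or below 10% of carrier control in both of two separate runs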;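 further: compound exposure lasted between 18 and 24 h rather than exactly 24 h; 100% = carrier-treated control wells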); settings: SK-BR-3 viability, CellTiter-Glo luminescence, at 10 µM, stronger effect = lower value
[4] = HUVEC growth inhibition – cell-based, human, primary screen (AID 575;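 active means viability at or below 30% in both replicate assays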;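 further: 100% = median of untreated cell wells with 0.1% DMSO on each plate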); settings: HUVEC proliferation, CellTiter-Glo luminescence, 72 h; at 10 µM; stronger effect = lower value
Summary of the method: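 Test system: primary human umbilical vein endothelial cells; medium: endothelial basal medium with 2% FBS plus growth supplements; dosing: 10 µM compound only; times: 72 h treatment at 37 °C; signal: CTG luminescence; read-out: % viability relative to median vehicle-well signal on each plate; control set: vehicle and MePR control wells; plate: 384-well, collagen-coated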

[5] = H69AR cell proliferation blockers – human, duplicate replicates, primary screen (AID 580;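 active means viability at or under a set limit in both replicates, limit being median viability minus 3 SD, cut at about 48% in these data, passing the limit was not always enough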;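 further: 100% = mean luminescence of untreated wells and 0% = no signal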); settings: H69AR lung tumor cells viability, ATP luminescence, 72 h; at 10 µM; stronger effect = lower value
[6] = MRP1 drug-resistance reversers in H69AR cells – cell-based, doxorubicin co-treatment, pilot screen (AID 601;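 active means viability loss from added drug above about 55%, and viability with drug at most 40%, in both replicates, limit read from the data, passing the limit was not always enough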); settings: CellTiter-Glo, 72 h, at 10 µM; for differential viability (reversal): stronger effect = higher value
[7] = yeast transport mutant growth inhibition pilot in 384-well plates, post-Golgi transport modulator project (AID 636; in the data active means inhibition above about 31%); settings: absorbance 615 nm, about 18 h, stronger effect = higher value
[8] = growth suppression of yeast trafficking mutant, preliminary HTS, modulators of trafficking downstream of Golgi apparatus project, 1536-format plate, OD 615 nm (AID 637); settings: yeast transport mutant growth, absorbance 615 nm, 18 h; stronger effect = higher value
[9] = H69AR cells + 2 uM doxorubicin, measured here: viability with 2 uM doxorubicin, stronger effect = lower value
[10] = H69AR cells, compound alone cytotoxicity

| SMILES | viability [1] [%] | Her2 level [2] | viability [3] | viability [4] | viability [5] | differential viability (reversal) ([6]; H69AR cells + 2 uM doxorubicin) | viability [6, 9] [%] | viability [6, 10] [%] | inhibition [7] | inhibition [8] |
| --- | --- | --- | --- | --- | --- | --- | --- | --- | --- | --- |
| CC1(C)CC(=O)C(C=NCc2ccc3c(c2)OCO3)=C(O)C1 | 104 | 95.5% (inactive) | 104% (inactive) | 96.6% (inactive) | 91.3% (inactive) | 5% (inactive) | 86.3 | 91.3 | 0.65% (inactive) | -4.92% (inactive) |
| COc1ccc(NC(=O)CCNC(=O)Cn2ccc3ccccc3c2=O)c(OC)c1 | 101 | 91% (inactive) | 101% (inactive) | 108% (inactive) | 103% (inactive) | 14.4% (inactive) | 88.1 | 103 | -7.97% (inactive) | 7.17% (inactive) |
| Clc1ccc(-c2nnc3sc(-c4ccc(Br)o4)nn23)cc1 | 128 | 94.5% (inactive) | 128% (inactive) | 86% (inactive) | 104% (inactive) | 10.5% (inactive) | 93.5 | 104 | -5.07% (inactive) | 5.87% (inactive) |
| CC1=C(C(=O)NCc2ccccn2)C2(CCC(C)CC2)OC1=O (stereo not given) | 94.5 | 99% (inactive) | 94.5% (inactive) | 103% (inactive) | 89.4% (inactive) | -0.25% (inactive) | 89.7 | 89.4 | -5.47% (inactive) | -1.97% (inactive) |
| COc1ccccc1CC(NC(C)=O)C(=O)NC1CCN(c2nnnn2-c2ccccc2)CC1 (stereo not given) | 97 | 102% (inactive) | 97% (inactive) | 94.8% (inactive) | 96.5% (inactive) | -1.01% (inactive) | 97.5 | 96.5 | -0.95% (inactive) | 0% (inactive) |
| CC1CCC(NC(=O)C2CCN(c3cnccn3)CC2)CC1 (stereo not given) | 96 | 95% (inactive) | 96% (inactive) | 88.6% (inactive) | 92.5% (inactive) | 11.3% (inactive) | 81.2 | 92.5 | -1.76% (inactive) | -2.7% (inactive) |
| CCNC(=O)C1CC(=O)N(Cc2ccc3c(c2)OCO3)C(=Nc2ccc(OCC)cc2)S1 (stereo not given) | 94.5 | 76% (inactive) | 94.5% (inactive) | 48.6% (inactive) | 66.1% (inactive) | 2.95% (inactive) | 63.1 | 66.1 | -2.11% (inactive) | 6.89% (inactive) |
| O=C(Cn1ncc2c(=O)oc3ccccc3c21)Nc1nc2ccccc2s1 | 113 | 102% (inactive) | 113% (inactive) | 97.2% (inactive) | 102% (inactive) | 7.33% (inactive) | 94.9 | 102 | -8.08% (inactive) | -3.65% (inactive) |
| CC(C)Cc1n[nH]c(=O)[nH]1 | 118 | 115% (inactive) | 118% (inactive) | 93.9% (inactive) | 98.4% (inactive) | 9.75% (inactive) | 88.7 | 98.4 | -6.93% (inactive) | -9.84% (inactive) |
| CC1Cc2ccccc2N1C(=O)CSc1nc2ccccc2n1CC(=O)N1CCOCC1 (stereo not given) | 97 | 91% (inactive) | 97% (inactive) | 94% (inactive) | 97.8% (inactive) | 7% (inactive) | 90.8 | 97.8 | -6.13% (inactive) | 3.77% (inactive) |
| O=C(Nc1ccc2c(c1)OCO2)c1ccc(Br)c(S(=O)(=O)N2CCCC2)c1 | 98.5 | 80.5% (inactive) | 98.5% (inactive) | 58% (inactive) | 94% (inactive) | 1.82% (inactive) | 92.2 | 94 | -1.32% (inactive) | -0.16% (inactive) |
| O=C(CSc1nnc(-c2cnccn2)n1Cc1ccco1)c1ccc(Cl)cc1 | 90 | 81% (inactive) | 90% (inactive) | 105% (inactive) | 80.7% (inactive) | -2.83% (inactive) | 83.5 | 80.7 | -0.78% (inactive) | 6.5% (inactive) |
| CCN1CCN(C(=O)c2cc3c(=O)n(C)c4ccccc4c3n2C)CC1 | 110 | 94% (inactive) | 110% (inactive) | 88.2% (inactive) | 77.6% (inactive) | -9.27% (inactive) | 86.9 | 77.6 | 0.4% (inactive) | -1.33% (inactive) |
| CCN(CC)C(=O)c1sc2nc(-c3cccs3)cc(-c3cccs3)c2c1N | 102 | 88.5% (inactive) | 102% (inactive) | 76.2% (inactive) | 71.8% (inactive) | -12.7% (inactive) | 84.5 | 71.8 | -4.67% (inactive) | 21% (inactive) |
| CCOC(=O)C1=C(N)OC2=C(C(=O)CC(C)(C)C2)C1c1ccoc1 (stereo not given) | 80 | 107% (inactive) | 80% (inactive) | 112% (inactive) | 96.3% (inactive) | 8.7% (inactive) | 87.7 | 96.3 | -5.53% (inactive) | -8.33% (inactive) |
| CCOc1ccc2c(O)csc2c1 | 90.5 | 116% (inactive) | 90.5% (inactive) | 96.2% (inactive) | 95.9% (inactive) | 2.28% (inactive) | 93.7 | 95.9 | 0.13% (inactive) | 2.17% (inactive) |
